This passage reports half-life, IC50 and inhibition results from ChEMBL document CHEMBL4706575, “Nonpeptidic quinazolinone derivatives as dual nucleotide-binding oligomerization domain-like receptor 1/2 antagonists for adjuvant cancer chemotherapy” (Eur J Med Chem, 2020).

The nature of data set [1]: Half life in mouse liver microsomes at 1.25 uM preincubated for 5 mins followed by NADPH generating system addition and measured for 120 mins by LC-MS/MS analysis. It is filed as ADME, Microsome. A digest of the protocol:
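Mouse liver microsomes (1.25 mg/mL protein) in 100 mM phosphate pH 7.4 with 1.25 µM compound, preincubated 5 min at 37 °C. Reaction started with NADPH-generating system (1 mM NADP, 10 mM MgCl2, 10 mM G6P, 0.5 U/mL G6PDH). Sampled at 0–120 min, quenched with MeOH/ACN 1:1, analysed by LC-MS/MS.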
For orientation: Microsomes from liver hold many membrane-bound enzymes, among them those of drug oxidation.

For data set [2], the target named is T1, Nucleotide-binding oligomerization domain-containing protein 1 (Homo sapiens, UniProt Q9Y239).
T1 sequence (Q9Y239 whole entry): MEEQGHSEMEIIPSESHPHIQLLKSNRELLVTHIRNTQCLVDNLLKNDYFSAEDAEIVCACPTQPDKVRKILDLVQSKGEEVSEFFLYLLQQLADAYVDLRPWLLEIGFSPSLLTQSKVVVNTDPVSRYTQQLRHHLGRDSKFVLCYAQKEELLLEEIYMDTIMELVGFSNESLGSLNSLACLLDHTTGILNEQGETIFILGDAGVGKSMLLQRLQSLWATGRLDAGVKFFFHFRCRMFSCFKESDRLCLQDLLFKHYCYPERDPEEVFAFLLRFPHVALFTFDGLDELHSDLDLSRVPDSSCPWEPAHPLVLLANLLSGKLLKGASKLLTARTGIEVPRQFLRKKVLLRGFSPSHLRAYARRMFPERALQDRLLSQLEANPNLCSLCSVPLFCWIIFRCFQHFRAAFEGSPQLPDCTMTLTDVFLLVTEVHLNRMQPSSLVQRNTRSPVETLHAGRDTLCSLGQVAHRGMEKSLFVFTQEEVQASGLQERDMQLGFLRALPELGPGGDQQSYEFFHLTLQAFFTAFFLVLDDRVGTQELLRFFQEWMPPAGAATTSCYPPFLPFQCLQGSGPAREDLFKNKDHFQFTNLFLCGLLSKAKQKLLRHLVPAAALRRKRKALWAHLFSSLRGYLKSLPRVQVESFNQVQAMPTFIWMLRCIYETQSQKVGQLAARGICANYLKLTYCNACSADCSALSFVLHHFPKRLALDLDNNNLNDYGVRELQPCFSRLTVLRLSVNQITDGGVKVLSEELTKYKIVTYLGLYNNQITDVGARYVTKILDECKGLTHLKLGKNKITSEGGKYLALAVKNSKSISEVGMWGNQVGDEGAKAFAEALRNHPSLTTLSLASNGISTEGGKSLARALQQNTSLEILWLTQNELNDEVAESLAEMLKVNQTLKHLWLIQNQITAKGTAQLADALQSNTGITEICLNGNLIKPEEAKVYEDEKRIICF
The data set can be described thus: Antagonist activity at NOD1 in HEK-Blue hNOD1 cells assessed as inhibition of C12-iE-DAP-induced NFkappaB activation-mediated SEAP release preincubated for 3 hrs followed by C12-iE-DAP addition and measured after 20 hrs by spectrophotometric method. It counts as cell-based.

In data set [3] the target is T2, Nucleotide-binding oligomerization domain-containing protein 1 (Homo sapiens) (UniProt Q9Y239).
T2 sequence (whole entry): T1 sequence (Q9Y239 whole entry)
In words: Antagonist activity at NOD1 in HEK-Blue hNOD1 cells assessed as inhibition of C12-iE-DAP-induced NFkappaB activation-mediated SEAP release at 5 uM preincubated for 3 hrs followed by C12-iE-DAP addition and measured after 20 hrs by spectrophotometric method relative to control. It is filed as cell-based. The following applies: filed as antagonist, time 23.0 hrs.

For data set [4], the target named is T3, Nucleotide-binding oligomerization domain-containing protein 2 (Homo sapiens, UniProt Q9HC29). In words: Antagonist activity at NOD2 in HEK-Blue hNOD2 cells assessed as inhibition of MDP-induced NFkappaB activation-mediated SEAP release preincubated for 3 hrs followed by MDP addition and measured after 20 hrs by spectrophotometric method. It counts as cell-based. In outline:
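HEK-Blue hNOD2 cells preincubated 3 h with a range of concentrations, then MDP 100 ng/mL for 20 h. SEAP quantified. SRB assay run to exclude cytotoxicity. IC50 by nonlinear semi-logarithmic fit, mean ± SD, n = 3.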

Data set [5] deals with T3, Nucleotide-binding oligomerization domain-containing protein 2. In words: Antagonist activity at recombinant human NOD2 expressed in HEK293 cells assessed as inhibition of MDP-induced IL8 release measured after 24 hrs by HTRF assay. It counts as cell-based. (In general: In TR-FRET formats the signal depends on donor and acceptor labels being close together.)
The target in data set [6] is T1, Nucleotide-binding oligomerization domain-containing protein 1. In words: Antagonist activity at recombinant human NOD1 expressed in HEK293 cells assessed as inhibition of C12-iE-DAP-induced IL8 release measured after 24 hrs by HTRF assay. It is filed as cell-based.

T3 sequence (Q9HC29 whole entry, the tested form may be a part): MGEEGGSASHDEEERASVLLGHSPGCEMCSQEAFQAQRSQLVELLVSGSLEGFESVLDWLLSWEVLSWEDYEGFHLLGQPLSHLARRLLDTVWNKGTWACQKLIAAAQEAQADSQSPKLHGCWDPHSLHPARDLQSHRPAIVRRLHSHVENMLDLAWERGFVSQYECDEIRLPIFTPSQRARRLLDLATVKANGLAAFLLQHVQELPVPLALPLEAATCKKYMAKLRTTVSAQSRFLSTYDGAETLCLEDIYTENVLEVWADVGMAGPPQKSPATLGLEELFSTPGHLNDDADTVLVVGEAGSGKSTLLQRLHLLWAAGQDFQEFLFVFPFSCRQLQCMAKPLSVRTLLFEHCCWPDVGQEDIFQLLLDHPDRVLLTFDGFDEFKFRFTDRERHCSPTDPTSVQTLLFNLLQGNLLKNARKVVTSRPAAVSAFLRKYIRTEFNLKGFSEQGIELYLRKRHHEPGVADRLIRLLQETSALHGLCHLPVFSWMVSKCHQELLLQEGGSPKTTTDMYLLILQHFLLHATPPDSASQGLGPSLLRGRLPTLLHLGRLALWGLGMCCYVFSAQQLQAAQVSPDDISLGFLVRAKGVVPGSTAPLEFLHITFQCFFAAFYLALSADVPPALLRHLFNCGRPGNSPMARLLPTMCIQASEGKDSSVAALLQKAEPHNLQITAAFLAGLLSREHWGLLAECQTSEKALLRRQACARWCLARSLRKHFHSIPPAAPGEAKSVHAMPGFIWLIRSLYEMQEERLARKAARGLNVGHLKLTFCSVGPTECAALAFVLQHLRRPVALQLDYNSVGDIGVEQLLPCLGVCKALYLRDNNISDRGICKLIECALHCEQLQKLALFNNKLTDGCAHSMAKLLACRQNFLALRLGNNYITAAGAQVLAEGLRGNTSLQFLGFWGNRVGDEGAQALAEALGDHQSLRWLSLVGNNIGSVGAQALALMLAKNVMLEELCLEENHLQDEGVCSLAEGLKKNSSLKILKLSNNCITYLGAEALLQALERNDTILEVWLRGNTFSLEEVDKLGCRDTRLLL

As for `COC(=O)Cn1cnc2cc(NC(=O)CCCOc3ccc(C(F)(F)F)cc3)c(Oc3cccc(N4CCOCC4)c3)cc2c1=O`, the half-life at 1.25 µM in data set [1] was 9.6 min. Further, in data set [2], the concentration for half-maximal inhibition (IC50) was 1380 nM. Also, the inhibition in data set [3] came out at 91.2%.

As for `O=C(COCc1ccc(C(F)(F)F)cc1)Nc1cc2ncn(CC(=O)N3CCCC(F)(F)C3)c(=O)c2cc1Oc1cccc(N2CCOCC2)c1`, the half-life at 1.25 µM in data set [1] worked out at 12.9 min. For the same molecule, the results for the IC50 in data set [2] and in data set [4] were 540 nM and 500 nM, respectively. The inhibition in data set [3] came out at 88.2%.

In data set [1], `O=C(CCCOc1ccc(C(F)(F)F)cc1)Nc1cc2nc[nH]c(=O)c2cc1Oc1cccc(N2CCOCC2)c1` returned a half-life at 1.25 µM of 10.1 min. For the same molecule, the IC50 in data set [2] was determined as 2480 nM. Besides, the inhibition in data set [3] was found to be 65.4%.

As to `CCc1ccc(S(=O)(=O)Nc2cc(-n3c(C)nc4ccccc4c3=O)ccc2F)s1`, the IC50 in data set [5] is more than 50000 nM.

With `O=C(Cn1c(CCNC(=O)c2ccccc2)nc2ccccc21)Nc1ccc2c(c1)CCC2`, the IC50 in data set [5] was 3300 nM; in data set [6] it was more than 50000 nM.

`O=C(NCCCOc1ccc(C(F)(F)F)cc1)c1cc2ncn(CC(=O)N3CCCCC3)c(=O)c2cc1-c1cccc(Cl)c1` yielded a half-life at 1.25 µM in data set [1] of 15.6 min. Further, the IC50 in data set [2] and in data set [4] was 800 nM throughout. The inhibition in data set [3] was 93.2%.

By half-life is commonly meant the time needed for the level to fall by half in the phase considered. Higher therefore signals slow decline. By IC50 is commonly meant the concentration needed to halve the response being measured. By inhibition is commonly meant the percentage by which the read-out fell short of the control.
